# Data taken from ChEMBL document CHEMBL1275480, “Role of global regulators and nucleotide metabolism in antibiotic tolerance in Escherichia coli” (2008).
# Key:
# Escherichia coli [1] = experiment: Antimicrobial activity against dnaJ deficient Escherichia coli K-12 BW-25113 assessed as decrease in persistence at 100 ug/ml after 3 hrs by time kill analysis; type: functional, K-12 BW25113
# In short: (§1)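 Keio single-gene deletion strains of E. coli K-12 BW25113 and the parent strain. Cultures: 1 ml LB overnight at 37°C with aeration, then diluted 1:100 into MOPS minimal medium (0.1% succinate, 0.05% Casamino Acids) and grown 5 h to exponential phase (~2 × 10^8 CFU/ml). Challenged 3 h with ciprofloxacin 1 μg/ml, streptomycin 10 μg/ml or ampicillin 100 μg/ml. Samples taken before and after, diluted, spot-plated on LB agar for CFU. Triplicate, standard deviations.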
# Escherichia coli [2] = experiment: Antimicrobial activity against dksA deficient Escherichia coli K-12 BW-25113 assessed as decrease in persistence at 100 ug/ml after 3 hrs by time kill analysis; type: functional, K-12 BW25113; in short: as §1
# Escherichia coli [3] = experiment: Antimicrobial activity against ygfA deficient Escherichia coli K-12 BW-25113 assessed as decrease in persistence at 100 ug/ml after 3 hrs by time kill analysis; type: functional, K-12 BW25113; in short: as §1
# Escherichia coli [4] = experiment: Antimicrobial activity against dnaK deficient Escherichia coli K-12 BW-25113 assessed as decrease in persistence at 100 ug/ml after 3 hrs by time kill analysis; type: functional, K-12 BW25113; in short: as §1
# Escherichia coli [5] = experiment: Antimicrobial activity against Escherichia coli K-12 BW-25113 assessed as survival rate at 10 ug/ml after 6 hrs by time kill analysis
# Escherichia coli [6] = experiment: Antimicrobial activity against apaH deficient Escherichia coli K-12 BW-25113 assessed as survival rate at 10 ug/ml after 6 hrs by time kill analysis
# Escherichia coli [7] = experiment: Antimicrobial activity against surA deficient Escherichia coli K-12 BW-25113 assessed as survival rate at 10 ug/ml after 6 hrs by time kill analysis
# Escherichia coli [8] = experiment: Antimicrobial activity against dnaK deficient Escherichia coli K-12 BW-25113 assessed as decrease in persistence at 10 ug/ml after 3 hrs by time kill analysis; type: functional, K-12 BW25113; in short: as §1
# Escherichia coli [9] = experiment: Antimicrobial activity against dksA deficient Escherichia coli K-12 BW-25113 assessed as decrease in persistence at 10 ug/ml after 3 hrs by time kill analysis relative to wild type; type: functional, K-12 BW25113; in short: as §1
# Escherichia coli [10] = experiment: Antimicrobial activity against yigB deficient Escherichia coli K-12 BW-25113 assessed as decrease in persistence at 10 ug/ml after 3 hrs by time kill analysis relative to wild type; type: functional, K-12 BW25113; in short: as §1
# Escherichia coli [11] = experiment: Antimicrobial activity against dnaJ deficient Escherichia coli K-12 BW-25113 assessed as decrease in persistence at 10 ug/ml after 3 hrs by time kill analysis; type: functional, K-12 BW25113; in short: as §1
# Escherichia coli [12] = experiment: Antimicrobial activity against ygfA deficient Escherichia coli K-12 BW-25113 assessed as decrease in persistence at 10 ug/ml after 3 hrs by time kill analysis relative to wild type; type: functional, K-12 BW25113; in short: as §1
structure (smiles),measurement,setting,value
CC1(C)S[C@@H]2[C@H](NC(=O)[C@H](N)c3ccccc3)C(=O)N2[C@H]1C(=O)O [AMPICILLIN],fold change (FC),Escherichia coli [1],46
same,fold change (FC),Escherichia coli [2],40
same,fold change (FC),Escherichia coli [3],82
same,fold change (FC),Escherichia coli [4],13
CC1COc2c(N3CCN(C)CC3)c(F)cc3c(=O)c(C(=O)O)cn1c23 (configuration not stated) [OFLOXACIN],Activity,Escherichia coli [5],1.3%
same,Activity,Escherichia coli [6],1.7%
same,Activity,Escherichia coli [7],3.3%
CN[C@@H]1[C@H](O[C@H]2[C@H](O[C@H]3[C@H](O)[C@@H](O)[C@H](N=C(N)N)[C@@H](O)[C@@H]3N=C(N)N)O[C@@H](C)[C@]2(O)C=O)O[C@@H](CO)[C@H](O)[C@H]1O [STREPTOMYCIN],fold change (FC),Escherichia coli [8],66
same,fold change (FC),Escherichia coli [9],6
same,fold change (FC),Escherichia coli [10],10
same,fold change (FC),Escherichia coli [11],87
same,fold change (FC),Escherichia coli [12],3
